Experiments:
Kidney [1] = test: Drug uptake in Sprague-Dawley rat kidney at 0.18 nmol, iv up to 30 mins by PET scanning; assay type: ADME, organism-based; conditions: in vivo, 0.5 h
Method in brief: (§1)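 Male Sprague-Dawley rats (6–8 weeks old), isoflurane-anesthetized, prone. ROIs on lung, heart, kidney, liver, small intestine and cardiac blood pool. Uptake decay-corrected to injection time and expressed as SUV (body-weight normalized). n = 4, mean ± SD.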

Liver [2] = test: Drug uptake in Sprague-Dawley rat liver at 0.18 nmol, iv pretreated with unlabeled (R)-PK11195 measured after 27.5 mins by PET scanning relative to control; assay type: ADME, organism-based; conditions: in vivo
Method in brief: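 Male Sprague-Dawley rats, 6-8 weeks old, under isoflurane, prone. An unlabeled TSPO blocking ligand (3.0 mg/kg) was injected 1 min before the iv radioligand (16-18 MBq/200 μL). A liver ROI was decay-corrected and expressed as SUV normalized to injected activity and body weight. The 27.5-min value was compared with unblocked controls; n = 4.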

Lung [3] = test: Drug uptake in Sprague-Dawley rat lung at 0.18 nmol, iv pretreated with unlabeled AC-5216 by PET scanning; assay type: ADME, organism-based; conditions: in vivo; method in brief: as §1
Intestine = test: Drug uptake in Sprague-Dawley rat small intestine at 0.18 nmol, iv up to 30 mins by PET scanning; assay type: ADME, organism-based; conditions: in vivo, 0.5 h; method in brief: as §1
Kidney [4] = test: Drug uptake in Sprague-Dawley rat kidney at 0.18 nmol, iv pretreated with unlabeled (R)-PK11195 by PET scanning; assay type: ADME, organism-based; conditions: in vivo; method in brief: as §1
Heart [5] = test: Drug uptake in Sprague-Dawley rat heart at 0.18 nmol, iv after 27.5 mins by PET scanning; assay type: ADME, organism-based; conditions: in vivo
Method in brief: (§2)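 Isoflurane-anesthetized male Sprague-Dawley rats lay prone and received an iv bolus of [11C]radioligand in 200 μL. 3D list-mode emission scans ran 30 min from injection. Regions of interest were drawn on the organs and cardiac blood pool. Uptake was decay-corrected to injection time and expressed as SUV (normalized to injected radioactivity and body weight). Values are mean of n = 4.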

Lung [6] = test: Drug uptake in Sprague-Dawley rat lung at 0.18 nmol, iv after 2 mins by PET scanning; assay type: ADME, organism-based; conditions: in vivo; method in brief: as §1
Heart [7] = test: Drug uptake in Sprague-Dawley rat heart at 0.18 nmol, iv up to 30 mins by PET scanning; assay type: ADME, organism-based; conditions: in vivo, 0.5 h; method in brief: as §2
Heart [8] = test: Drug uptake in Sprague-Dawley rat heart at 0.18 nmol, iv pretreated with unlabeled AC-5216 by PET scanning; assay type: ADME, organism-based; conditions: in vivo
Method in brief: (§3)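 Isoflurane-anesthetized Sprague-Dawley rats underwent 30-min PET after iv [11C]radioligand, with unlabeled blocker given iv 1 min before tracer. Blockers were (R)-PK11195 at 3.0 mg/kg or AC-5216 at 1.0 mg/kg in 300 μL saline with 10% ethanol and 5% polysorbate 80. Regional uptake was decay-corrected SUV (n = 4).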

Blood [9] = test: Drug uptake in Sprague-Dawley rat cardiac blood pool at 0.18 nmol, iv after 2 mins by PET scanning; assay type: ADME, organism-based; conditions: in vivo; method in brief: as §2
Heart [10] = test: Drug uptake in Sprague-Dawley rat heart at 0.18 nmol, iv after 2 mins by PET scanning; assay type: ADME, organism-based; conditions: in vivo; method in brief: as §2
Liver [11] = test: Drug uptake in Sprague-Dawley rat liver at 0.18 nmol, iv after 2 mins by PET scanning; assay type: ADME, organism-based; conditions: in vivo; method in brief: as §1
Blood [12] = test: Drug uptake in Sprague-Dawley rat cardiac blood pool at 0.18 nmol, iv after 27.5 mins by PET scanning; assay type: ADME, organism-based; conditions: in vivo; method in brief: as §2
Lung [13] = test: Drug uptake in Sprague-Dawley rat lung at 0.18 nmol, iv after 27.5 mins by PET scanning; assay type: ADME, organism-based; conditions: in vivo; method in brief: as §1
Blood [14] = test: Drug uptake in Sprague-Dawley rat cardiac blood pool at 0.18 nmol, iv up to 30 mins by PET scanning; assay type: ADME, organism-based; conditions: in vivo, 0.5 h; method in brief: as §2
Liver [15] = test: Drug uptake in Sprague-Dawley rat liver at 0.18 nmol, iv after 27.5 mins by PET scanning; assay type: ADME, organism-based; conditions: in vivo; method in brief: as §1
Liver [16] = test: Drug uptake in Sprague-Dawley rat liver at 0.18 nmol, iv pretreated unlabeled AC-5216 measured after 27.5 mins by PET scanning relative to control; assay type: ADME, organism-based; conditions: in vivo
Method in brief: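 Male Sprague-Dawley rats, 6-8 weeks, isoflurane-anesthetized. A blocking TSPO ligand (1.0 mg/kg, in 300 μL saline with 10% ethanol and 5% polysorbate 80) was injected 1 min before iv radioligand (16-18 MBq/200 μL). Liver ROI as decay-corrected SUV (injected activity, body weight), 27.5-min value versus controls; n = 4.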

Kidney [17] = test: Drug uptake in Sprague-Dawley rat kidney at 0.18 nmol, iv pretreated with unlabeled AC-5216 by PET scanning; assay type: ADME, organism-based; conditions: in vivo; method in brief: as §1
Kidney [18] = test: Drug uptake in Sprague-Dawley rat kidney at 0.18 nmol, iv after 2 mins by PET scanning; assay type: ADME, organism-based; conditions: in vivo; method in brief: as §1
Kidney [19] = test: Drug uptake in Sprague-Dawley rat kidney at 0.18 nmol, iv after 27.5 mins by PET scanning; assay type: ADME, organism-based; conditions: in vivo; method in brief: as §1
Heart [20] = test: Drug uptake in Sprague-Dawley rat heart at 0.18 nmol, iv pretreated with unlabeled (R)-PK11195 by PET scanning; assay type: ADME, organism-based; conditions: in vivo; method in brief: as §3
Lung [21] = test: Drug uptake in Sprague-Dawley rat lung at 0.18 nmol, iv up to 30 mins by PET scanning; assay type: ADME, organism-based; conditions: in vivo, 0.5 h; method in brief: as §1
Liver [22] = test: Drug uptake in Sprague-Dawley rat liver at 0.18 nmol, iv up to 30 mins by PET scanning; assay type: ADME, organism-based; conditions: in vivo, 0.5 h; method in brief: as §1
Lung [23] = test: Drug uptake in Sprague-Dawley rat lung at 0.18 nmol, iv pretreated with unlabeled (R)-PK11195 by PET scanning; assay type: ADME, organism-based; conditions: in vivo; method in brief: as §1
[24] = Lipophilicity, log D of the compound in octanol-phosphate buffer at pH 7.4 by shake flask method; assay type: physicochemical
Method in brief: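 Radioligand (~200000 cpm) shaken with n-octanol (3.0 g) and 0.1 M sodium phosphate buffer pH 7.4 (3.0 g). Vortexed 3 min at room temperature, centrifuged 3500 rpm for 5 min. Phases weighed and counted; organic layer repartitioned until consistent. LogD = log of the cpm/g octanol to cpm/g buffer ratio. Triplicate.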

Translocator protein = Translocator protein (Rattus norvegicus, UniProt P16257); test: Displacement of [11C]-PK-11195 from TPSO in Sprague-Dawley rat brain homogenate after 30 mins by gamma counting; assay type: tissue-based
Blood [25] = test: Drug uptake in iv dosed Sprague-Dawley rat cardiac blood pool up to 30 mins by PET scanning; assay type: ADME, organism-based; conditions: in vivo, 0.5 h
Method in brief: (§4)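 Comparator radioligand 15–20 MBq/200 μL (0.15–0.18 nmol) injected iv into isoflurane-anesthetized male Sprague-Dawley rats. ROI time–activity curves for lung, heart, kidney, liver and cardiac blood pool. Uptake as decay-corrected SUV normalized to injected activity and body weight. n = 4, mean ± SD.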

Liver [26] = test: Drug uptake in iv dosed Sprague-Dawley rat liver upto 30 mins by PET scanning; assay type: ADME, organism-based; conditions: in vivo, 0.5 h; method in brief: as §4
Kidney [27] = test: Drug uptake in iv dosed Sprague-Dawley rat kidney upto 30 mins by PET scanning; assay type: ADME, organism-based; conditions: in vivo, 0.5 h; method in brief: as §4
Lung [28] = test: Drug uptake in iv dosed Sprague-Dawley rat lung after 1 min by PET scanning; assay type: ADME, organism-based; conditions: in vivo; method in brief: as §4
Kidney [29] = test: Drug uptake in iv dosed Sprague-Dawley rat kidney after 10 mins by PET scanning; assay type: ADME, organism-based; conditions: in vivo; method in brief: as §4
Lung [30] = test: Drug uptake in iv dosed Sprague-Dawley rat lung after 27.5 mins by PET scanning; assay type: ADME, organism-based; conditions: in vivo; method in brief: as §4
Heart [31] = test: Drug uptake in iv dosed Sprague-Dawley rat heart after 10 mins by PET scanning; assay type: ADME, organism-based; conditions: in vivo; method in brief: as §4
Heart [32] = test: Drug uptake in iv dosed Sprague-Dawley rat heart upto 30 mins by PET scanning; assay type: ADME, organism-based; conditions: in vivo, 0.5 h; method in brief: as §4

Sequence of Translocator protein (P16257 whole entry, looked up): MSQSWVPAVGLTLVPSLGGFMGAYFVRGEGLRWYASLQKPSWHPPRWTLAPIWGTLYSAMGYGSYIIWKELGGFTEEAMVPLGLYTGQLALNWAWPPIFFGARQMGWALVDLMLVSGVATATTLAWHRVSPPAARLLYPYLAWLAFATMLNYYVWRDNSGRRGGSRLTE

## CCN(Cc1cccnc1)C(=O)Cn1c(=O)n([11CH3])c2cnc(-c3ccccc3)nc21
Kidney [1]
  Drug uptake: Active
Liver [2]
  fold change (FC): 1.5
Lung [3]
  Drug uptake: Not Active
Intestine
  Drug uptake: Active
Kidney [4]
  Drug uptake: Not Active
Heart [5]
  SUV: 0.9
Lung [6]
  SUV: 3.4
Heart [7]
  Drug uptake: Active
Heart [8]
  Drug uptake: Not Active
Blood [9]
  SUV: 3
Heart [10]
  SUV: 4.6
Liver [11]
  SUV: 1.6
Blood [12]
  SUV: 0.4
Lung [13]
  SUV: 0.5
Blood [14]
  Drug uptake: Active
Liver [15]
  SUV: 0.5
Liver [16]
  fold change (FC): 1.5
Kidney [17]
  Drug uptake: Not Active
Kidney [18]
  SUV: 3.3
Kidney [19]
  SUV: 1
Heart [20]
  Drug uptake: Not Active
Lung [21]
  Drug uptake: Active
Liver [22]
  Drug uptake: Active
Lung [23]
  Drug uptake: Not Active

## CCN(Cc1ccccc1)C(=O)Cn1c(=O)n(C)c2cnc(-c3ccccc3)nc21
[24]
  logD: 3.48
Translocator protein
  Ki: 0.6 nM

## CC[C@@H](C)N([11CH3])C(=O)c1cc2ccccc2c(-c2ccccc2Cl)n1
Blood [25]
  Drug uptake: Active
Liver [26]
  Drug uptake: Active
Kidney [27]
  Drug uptake: Active
Lung [28]
  Drug uptake: Active
Kidney [29]
  Drug uptake: Active
Lung [30]
  Drug uptake: Active
Heart [31]
  Drug uptake: Active
Heart [32]
  Drug uptake: Active

From ChEMBL document CHEMBL2203116, “Synthesis and evaluation of novel carbon-11 labeled oxopurine analogues for positron emission tomography imaging of translocator protein (18 kDa) in peripheral organs” (J Med Chem, 2011)
